Test [1] concerns the target T1, Prostaglandin G/H synthase 1 (Ovis aries) (UniProt P05979).
T1 sequence (whole entry): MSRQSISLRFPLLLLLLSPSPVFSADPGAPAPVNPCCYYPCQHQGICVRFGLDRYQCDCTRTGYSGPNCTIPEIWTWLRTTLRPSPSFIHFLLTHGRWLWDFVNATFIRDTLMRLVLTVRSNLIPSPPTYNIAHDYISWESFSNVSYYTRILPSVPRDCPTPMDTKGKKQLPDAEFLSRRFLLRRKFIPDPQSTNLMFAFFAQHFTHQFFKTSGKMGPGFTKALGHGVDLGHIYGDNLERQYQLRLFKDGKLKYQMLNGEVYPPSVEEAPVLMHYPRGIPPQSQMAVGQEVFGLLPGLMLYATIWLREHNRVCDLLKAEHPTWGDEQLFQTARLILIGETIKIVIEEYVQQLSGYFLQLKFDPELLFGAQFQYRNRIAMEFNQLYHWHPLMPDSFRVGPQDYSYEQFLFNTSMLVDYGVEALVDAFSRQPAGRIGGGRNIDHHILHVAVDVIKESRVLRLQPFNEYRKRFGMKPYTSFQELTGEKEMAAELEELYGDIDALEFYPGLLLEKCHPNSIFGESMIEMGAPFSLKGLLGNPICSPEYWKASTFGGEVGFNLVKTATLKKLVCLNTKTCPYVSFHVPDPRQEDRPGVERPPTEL
Nature of the test: Inhibition of COX1 from ram seminal vesicles at 10 ug/ml by liquid scintillation counter.

Test [2] in a line: Inhibition of sheep placental COX2 by liquid scintillation counter.
Test [3] addresses Prostaglandin G/H synthase 2 (Ovis aries, UniProt P79208). Nature of the test: Inhibition of sheep placental COX2 by liquid scintillation counter. The procedure, abridged: (§1)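 Enzymes used were ram seminal vesicle COX-1 and sheep placenta COX-2 (70% pure), 2 units each, in 0.1 M Tris-HCl pH 7.5 with 1 mM hematin and 2 mM phenol. Sample was preincubated 2 min at 37 °C, then 51.4 µM [1-14C]arachidonic acid was added for 2 min at 37 °C. Extraction used hexane-EtOAc (2:1); PGE2 was measured by radioimmunoassay with scintillation counting. IC50 came from duplicate four-point titration.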

For test [4], the target named is T2, Prostaglandin G/H synthase 1 (Ovis aries, UniProt P05979).
T2 sequence (P05979 whole entry): T1 sequence (whole entry)
Nature of the test: Inhibition of COX1 from ram seminal vesicles by liquid scintillation counter. The procedure, abridged: as §1

Test [5] has as its system Prostaglandin G/H synthase 2 (Ovis aries). Nature of the test: Inhibition of sheep placental COX2 at 10 ug/ml by liquid scintillation counter.

Chain of Prostaglandin G/H synthase 2 (P79208 whole entry, looked up): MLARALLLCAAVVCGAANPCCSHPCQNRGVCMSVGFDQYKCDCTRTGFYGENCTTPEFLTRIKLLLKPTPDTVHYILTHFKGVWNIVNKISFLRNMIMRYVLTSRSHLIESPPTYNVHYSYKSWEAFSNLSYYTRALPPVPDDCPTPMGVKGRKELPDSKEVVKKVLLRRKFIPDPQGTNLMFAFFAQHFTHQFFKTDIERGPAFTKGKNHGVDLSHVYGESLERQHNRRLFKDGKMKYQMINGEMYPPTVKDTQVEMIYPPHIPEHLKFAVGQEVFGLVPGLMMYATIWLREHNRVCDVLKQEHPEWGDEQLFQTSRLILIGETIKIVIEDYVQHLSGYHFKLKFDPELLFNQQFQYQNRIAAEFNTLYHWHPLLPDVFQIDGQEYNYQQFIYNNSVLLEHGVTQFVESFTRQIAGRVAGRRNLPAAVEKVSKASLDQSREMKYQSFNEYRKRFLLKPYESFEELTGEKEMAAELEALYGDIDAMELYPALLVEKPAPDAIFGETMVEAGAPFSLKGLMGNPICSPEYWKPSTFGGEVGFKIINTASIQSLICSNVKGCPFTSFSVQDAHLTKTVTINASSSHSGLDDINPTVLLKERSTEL

A word on the inhibition: it is the drop in the measured response relative to a control, in per cent. As for `C=C(CC[C@@H](C(=O)O[C@@H]1OC[C@@H](O)[C@H](O)[C@H]1O)[C@H]1CC[C@@]2(C)C3=C(CC[C@]12C)[C@@]1(C)CC[C@@H](OC(C)=O)C(C)(C)[C@@H]1CC3)C(C)C`, the inhibition in test [1] was determined as 21.7%. The compound further showed an INH in test [2] of 1.85 ×10⁻⁵ M.
Usually IC50 stands for the concentration that inhibits the measured activity by half. The compound `CC(C)(O)[C@@H](O)CC[C@@H](C(=O)O)[C@H]1CC[C@@]2(C)C3=C(CC[C@]12C)[C@@]1(C)CCC(=O)C(C)(C)[C@@H]1CC3` [FOMITOPINIC ACID A] had an inhibition in test [1] of 18.1%. 1.15 µM corresponded to half-maximal inhibition in test [3] (IC50).
Consider `CC(C)=CCC[C@@H](C(=O)O[C@@H]1OC[C@@H](O)[C@H](O)[C@H]1O)[C@H]1CC[C@@]2(C)C3=C(CC[C@]12C)[C@@]1(C)CCC(=O)C(C)(C)[C@@H]1CC3` [FOMITOSIDE C], for which the IC50 in test [3] worked out at 5110 µM; in test [4], 1910 µM.
On the same counts, the results for `C=C(CC[C@@H](C(=O)O[C@@H]1OC[C@@H](O)[C@H](O)[C@H]1O)[C@H]1CC[C@@]2(C)C3=C(CC[C@]12C)[C@@]1(C)CCC(=O)C(C)(C)[C@@H]1CC3)C(C)C` [FOMITOSIDE D] are 2390 µM and 3330 µM.
Compound `CC(=O)O[C@@H]1CC[C@]2(C)C3=C(CC[C@H]2C1(C)C)[C@]1(C)CC[C@H]([C@@H](C/C=C/C(C)(C)O)C(=O)O[C@@H]2OC[C@@H](O)[C@H](O)[C@H]2O)[C@@]1(C)CC3` [FOMITOSIDE E] registered an inhibition in test [1] of 57.2%. This compound displayed an IC50 in test [3] of 0.15 µM.
The compound `CC(=O)O[C@@H]1CC[C@]2(C)C3=C(CC[C@H]2C1(C)C)[C@]1(C)CC[C@H]([C@@H](CCC=C(C)C)C(=O)O[C@@H]2OC[C@@H](O)[C@H](O)[C@H]2O)[C@@]1(C)CC3` [FOMITOSIDE F] showed an inhibition in test [1] of 27.5%. In test [3], this compound returned an IC50 of 1.13 µM.
In test [5], `COC(=O)CC(C)(O)CC(=O)O[C@@H]1CC[C@]2(C)C3=C(CC[C@H]2C1(C)C)[C@]1(C)CC[C@H]([C@@H](CCC=C(C)C)C(=O)O[C@@H]2OC[C@@H](O)[C@H](O)[C@H]2O)[C@@]1(C)CC3` (some centres undefined) [FOMITOSIDE H] registered an inhibition of 70.1%. The IC50 in test [4] worked out at 73.9 µM.

Source of the values: ChEMBL document CHEMBL1142564, “Lanostane triterpenoids and triterpene glycosides from the fruit body of Fomitopsis pinicola and their inhibitory activity against COX-1 and COX-2” (J Nat Prod, 2005).
